In ChEMBL document CHEMBL4680191, “Discovery of novel akt1 inhibitor induces autophagy associated death in hepatocellular carcinoma cells” (Eur J Med Chem, 2020):
Activity calls are given as the source filed them. No cut-off for these calls is given here.

What was measured:
Huh-7 [1] = assay: Antitumour activity against human Huh-7 cells xenografted in nude mouse assessed as increase in LC3-2 at 20 to 50 mg/kg, ip up to 15 days by immunohistochemical analysis; assay type: functional, organism-based; settings: dose 20-50 mg/kg, time day <=15
In short: (§1)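 Tumors came from Huh-7 xenografted nude mice dosed intraperitoneally at 25 or 50 mg/Kg for 15 days. For IHC, sections underwent microwave antigen retrieval (EDTA pH 8.0 or citrate pH 6.0), then primary antibody at 37 °C for 30-40 min. HRP polymer/secondary was applied for 30 min, with DAB development and control IgG.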

Huh-7 [2] = assay: Antitumour activity against human Huh-7 cells xenografted in nude mouse assessed as increase in apoptotic cells at […], ip up to 15 days by TUNEL assay; assay type: functional, organism-based; settings: time day <=15
In short: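 Tumor sections came from Huh-7 xenografted nude mice given 25 or 50 mg/Kg intraperitoneally over 15 days. Apoptotic cells were detected by TUNEL staining.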

Huh-7 [3] = assay: Induction of autophagy in human Huh-7 cells assessed as increase in p62/SQSTM1 protein expression at 0.1 to 0.2 uM by Western blot analysis; assay type: functional, cell-based; settings: dose 0.1-0.2 µM
In short: (§2)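 Huh-7 cells were treated with or without compound. Total protein extracts were separated by SDS-PAGE and transferred to PVDF. Membranes were probed with primary antibodies, then HRP-conjugated secondary antibody (1:10,000), and detected by enhanced chemiluminescence.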

Huh-7 [4] = assay: Induction of autophagy in human Huh-7 cells assessed as reduction in cathepsin B activity at 0.2 uM in presence of 3-MA; assay type: functional, cell-based
Huh-7 [5] = assay: Induction of apoptosis in human Huh-7 cells assessed as necrotic cells at 0.2 uM by Annexin V/propidium iodide staining based flow cytometric analysis (reference value: 0.59%); assay type: functional
Huh-7 [6] = assay: Induction of autophagy in human Huh-7 cells harboring mCherry-GFP-LC assessed as increase in autophagosome puncta formation at 0.2 uM by fluorescence assay; assay type: functional, cell-based
[7] = biological target: Glycogen synthase kinase-3 beta (Homo sapiens) (UniProt P49841); assay: Inhibition of GSK3beta phosphorylation at […] residue in human Huh-7 cells at 0.1 to 0.2 uM by Western blot analysis; assay type: cell-based; settings: dose 0.1-0.2 µM; in short: as §2
Huh-7 [8] = assay: Induction of apoptosis in human Huh-7 cells assessed as viable cells at 0.1 uM by Annexin V/propidium iodide staining based flow cytometric analysis (reference value: 94.83%); assay type: functional; settings: read-out: Activity
[9] = biological target: cAMP-dependent protein kinase catalytic subunit alpha (Homo sapiens) (UniProt P17612); assay: Inhibition of full length human PKAcalpha assessed as remaining activity at 1 uM using LRRASLG as substrate incubated for 40 mins by scintillation counting method relative to control
In short: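 Run as an outsourced KinaseProfiler service, with human PKA and Akt1, Akt2 and Akt3 in the same panel. Each compound was tested at a single 1 µM concentration, and the result is reported as kinase activity remaining, as a percentage of control.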

Huh-7 [10] = assay: Induction of autophagy flux arrest in human Huh-7 cells assessed as reduction in LAMP1 at 0.2 uM by immunofluorescence staining based assay; assay type: functional, cell-based
In short: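 Huh-7 cells with or without 0.2 µM compound were immunofluorescently co-stained for LC3 (autophagosome) and LAMP1 (lysosome). Co-localization was assessed by fluorescence imaging.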

Huh-7 [11] = assay: Induction of apoptosis in human Huh-7 cells assessed as late apoptotic cells at 0.2 uM by Annexin V/propidium iodide staining based flow cytometric analysis (reference value: 3.15%); assay type: functional
HepG2 = assay: Cytotoxicity against human HepG2 cells assessed as reduction in cell viability by MTT assay; assay type: functional, cell-based
In short: (§3)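 Hepatoma cells were grown in DMEM with 10% FBS and streptomycin, then treated with compounds. Viability was read by MTT.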

Huh-7 [12] = assay: Antitumour activity against human Huh-7 cells xenografted in nude mouse assessed as decrease in phosphorylation of AKT at 20 to 50 mg/kg, ip up to 15 days by immunohistochemical analysis; assay type: functional, organism-based; settings: dose 20-50 mg/kg, time day <=15; in short: as §1
Huh-7 [13] = assay: Induction of apoptosis in human Huh-7 cells assessed as late apoptotic cells at 0.1 uM by Annexin V/propidium iodide staining based flow cytometric analysis (reference value: 3.15%); assay type: functional
SMMC-7721 = assay: Cytotoxicity against human SMMC-7721 cells assessed as reduction in cell viability by MTT assay; assay type: functional, cell-based; in short: as §3
Huh-7 [14] = assay: Antitumour activity against human Huh-7 cells xenografted in nude mouse assessed as decrease in Ki-67 at […], ip up to 15 days by immunohistochemical analysis; assay type: functional, organism-based; settings: time day <=15
In short: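 Subcutaneous Huh-7 xenografts in nude mice were dosed intraperitoneally at 25 or 50 mg/kg and followed over days 1–15. For IHC, tumour sections had microwave antigen retrieval in EDTA (pH 8.0) or citrate (pH 6.0) buffer. They were incubated with primary antibody at 37 °C for 30–40 min, then secondary antibody with HRP polymer for 30 min, and developed with DAB. Normal IgG served as negative control.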

Huh-7 [15] = assay: Antitumour activity against human Huh-7 cells xenografted in nude mouse assessed as reduction in tumour volume at […], ip up to 15 days; assay type: functional, organism-based; settings: time day <=15
In short: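 Nude mice bearing subcutaneous Huh-7 xenografts received 25 or 50 mg/Kg compound intraperitoneally. Tumor volume was followed from day 1 to day 15, with excised tumors weighed at the end. Body weight was also monitored.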

Hep 3B2 = assay: Induction of autophagy in human Hep3B cells harboring GFP-LC3 assessed as increase in number of the autophagosome puncta at 0.2 uM after 6 hrs; assay type: functional, cell-based
In short: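 GFP-LC3-transfected cells were exposed to saline or compound for 6 h, then fixed with paraformaldehyde. Autophagosome puncta were scored by fluorescence of accumulated GFP-LC3.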

Huh-7 [16] = assay: Induction of autophagy in human Huh-7 cells assessed as reduction in cathepsin B activity at 0.2 uM in presence of Baf-A1; assay type: functional, cell-based
Huh-7 [17] = assay: Cytotoxicity against human Huh-7 cells assessed as reduction in cell viability by MTT assay; assay type: functional, cell-based; in short: as §3
[18] = Effect on total GDK3beta protein level in human Huh-7 cells at 0.1 to 0.2 uM by Western blot analysis; assay type: ADME, cell-based; settings: huh-7, 0.2 µM, dose 0.1-0.2 µM; in short: as §2
[19] = Effect on total AKT level in human Huh-7 cells xenografted in nude mouse at 20 to 50 mg/kg, ip up to 15 days by immunohistochemical analysis; assay type: ADME, organism-based; settings: in vivo, 360 h, dose 20-50 mg/kg, time <=15 day; in short: as §1
Huh-7 [20] = assay: Induction of apoptosis in human Huh-7 cells assessed as early apoptotic cells at 0.1 uM by Annexin V/propidium iodide staining based flow cytometric analysis (reference value: 1.43%); assay type: functional
Huh-7 [21] = assay: Antitumour activity against human Huh-7 cells xenografted in nude mouse assessed as reduction in tumour weight at […], ip up to 15 days; assay type: functional, organism-based; settings: time day <=15
[22] = test system: RAC-gamma serine/threonine-protein kinase (Homo sapiens), Q9Y243 [S472D]; assay: Inhibition of full length human Akt3 S472D mutant assessed as remaining activity at 1 uM using GRPRTSSFAEGKK as substrate incubated for 40 mins by scintillation counting method relative to control
In short: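 Eurofins KinaseProfiler kinase assay on human Akt1, Akt2 and Akt3. Compounds were tested at 1 µM. Residual kinase activity is reported as % of control.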

Sequence of Glycogen synthase kinase-3 beta (Homo sapiens) (P49841 whole entry, looked up): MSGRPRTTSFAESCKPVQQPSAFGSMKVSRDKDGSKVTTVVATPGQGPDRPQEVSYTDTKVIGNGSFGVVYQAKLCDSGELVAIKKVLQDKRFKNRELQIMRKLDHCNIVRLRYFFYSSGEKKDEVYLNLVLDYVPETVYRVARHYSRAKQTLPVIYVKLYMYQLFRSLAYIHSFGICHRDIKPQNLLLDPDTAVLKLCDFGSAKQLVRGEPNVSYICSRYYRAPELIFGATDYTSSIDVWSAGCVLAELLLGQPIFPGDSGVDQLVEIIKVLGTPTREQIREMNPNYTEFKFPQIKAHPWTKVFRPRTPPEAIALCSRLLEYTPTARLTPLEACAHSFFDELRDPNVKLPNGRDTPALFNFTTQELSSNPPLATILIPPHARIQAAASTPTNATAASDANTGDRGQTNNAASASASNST
Sequence of RAC-gamma serine/threonine-protein kinase (Homo sapiens), Q9Y243 [S472D] (Q9Y243 whole entry S472D): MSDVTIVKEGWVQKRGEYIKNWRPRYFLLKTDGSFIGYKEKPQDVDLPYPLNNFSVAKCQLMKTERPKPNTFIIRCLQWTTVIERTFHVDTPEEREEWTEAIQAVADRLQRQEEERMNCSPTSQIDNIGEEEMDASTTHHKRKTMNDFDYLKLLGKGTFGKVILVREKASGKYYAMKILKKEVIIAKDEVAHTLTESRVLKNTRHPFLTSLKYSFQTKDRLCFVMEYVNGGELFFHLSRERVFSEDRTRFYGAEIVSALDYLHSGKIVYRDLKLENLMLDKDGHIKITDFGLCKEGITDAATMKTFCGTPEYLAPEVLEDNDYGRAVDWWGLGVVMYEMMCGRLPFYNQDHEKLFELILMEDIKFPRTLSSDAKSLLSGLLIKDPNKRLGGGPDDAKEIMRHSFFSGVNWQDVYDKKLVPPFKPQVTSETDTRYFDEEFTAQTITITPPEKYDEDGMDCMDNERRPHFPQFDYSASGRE

In the case of `O=C(C(CNC1CCCC1)c1ccc(Cl)cc1)N1CCN(c2ncnc3sc4c(c23)CCC4)CC1` (stereo not given), the Activity (Huh-7 [1]) is reported as “Active”, the Activity (Huh-7 [2]) is reported as “Active” and the Activity (Huh-7 [3]) is reported as “Active”. For the same compound, the Activity (Huh-7 [4]) was “inactive”, the Activity (Huh-7 [5]) was 2.99% and the Activity (Huh-7 [6]) was “Active”. For the same compound, the inhibition [7] was “Active”, the viability at 0.1 µM (Huh-7 [8]) was 84.2% and the Activity [9] was 35%. The Activity (Huh-7 [10]) was “Active”, the Activity (Huh-7 [11]) was 9.13% and the IC50 (HepG2) was 183 nM. The Activity (Huh-7 [12]) was “Active”, the Activity (Huh-7 [13]) was 7.92% and the IC50 (SMMC-7721) was 386 nM. The Activity (Huh-7 [14]) was “Active”, the Activity (Huh-7 [15]) was “Active” and the Activity (Hep 3B2) was “Active”. The Activity (Huh-7 [16]) was “Active”, the IC50 (Huh-7 [17]) was 76 nM and the Activity [18] was “Non-Toxic”. For the same compound, the Activity [19] was “Non-Toxic”, the Activity (Huh-7 [20]) was 5.15% and the Activity (Huh-7 [21]) was “Active”. The Activity [22] was 22%.
